HTRA1 inhibitor = blocks human HTRA1 serine peptidase | recombinant HTRA1, FP-rhodamine activity-based probe, fluorescence polarization | inhibition, % at 5.96 µM | 0.5% of 340,000 active | AID 504803; in the data active means inhibition above about 36%
Target sequence (Q92743 whole entry, looked up): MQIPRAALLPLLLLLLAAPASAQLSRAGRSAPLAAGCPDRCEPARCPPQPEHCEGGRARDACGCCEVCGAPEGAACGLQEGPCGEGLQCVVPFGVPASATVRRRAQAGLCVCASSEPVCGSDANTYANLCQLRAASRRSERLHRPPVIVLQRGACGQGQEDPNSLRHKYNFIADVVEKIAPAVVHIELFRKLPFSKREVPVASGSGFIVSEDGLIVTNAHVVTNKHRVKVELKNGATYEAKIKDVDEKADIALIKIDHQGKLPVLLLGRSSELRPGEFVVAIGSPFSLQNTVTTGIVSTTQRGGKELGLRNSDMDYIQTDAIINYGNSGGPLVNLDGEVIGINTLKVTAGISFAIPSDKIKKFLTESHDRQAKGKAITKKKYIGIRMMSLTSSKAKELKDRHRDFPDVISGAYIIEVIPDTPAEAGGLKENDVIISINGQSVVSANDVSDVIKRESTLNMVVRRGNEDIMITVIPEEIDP
mABHD4 FP = inhibits mouse alpha/beta hydrolase domain 4 | Q8VD66 | purified mABHD4, FP-Rh probe fluorescence polarization | inhibition, % at 8.92 µM | 0.54% of 370,000 active | AID 720543;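 active means inhibition exceeding the mean over every tested compound plus 3 SD, cut at about 30% in these data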
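system = mouse ABHD4 enzyme, wild type | medium = HEPES pH 7.0, NaCl, Pluronic buffer | also added = FP-Rh probe | incubation = Enzyme–compound pre-incubation 45 min, then probe 60 min, both 25 °C | technique = fluorescence polarization, excitation 525 nm, emission 598 nm, BODIPY TMR filters | controls = S159A mutant high control, sample median low control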
SIAE primary = human SIAE inhibition, primary screen; SIAE FP-Rh probe binding, fluorescence polarization; inhibition, % at 9.66 µM; 0.69% of 370,000 active; AID 1053197;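 active means inhibition above a cutoff: mean of compounds within the control limits plus 3 SD of those, cut at about 17% in these data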
TCR CD3 inh = inhibitors of human TCR-CD3 interaction; 0.37% of 360,000 active; inhibition, % at 9.4 µM; AID 651800; TAMRA-labeled TCR probe fluorescence, biochemical;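 further: recombinant mutant TCR 2C K166C tagged with TAMRA read by polarization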
rCAG binder = binds r(CAG) RNA repeats; r(CAG) RNA repeat, TO-PRO-1 dye displacement fluorescence; inhibition, % at 3 µM; 1.3% of 370,000 active;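 active means inhibition above the plate cutoff, the mean of all test compounds on that plate plus 3 SD, cut at about 35% in these data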;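 further: higher means more dye released from RNA so lower well fluorescence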
HTRA1 conf = HTRA1 (human) inhibition, confirmation. shares compounds with HTRA1 inhibitor. recombinant HTRA1, FP-rhodamine activity-based probe, fluorescence polarization. inhibition, % at 5.96 µM. 66% of 1,600 active. AID 540248;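 active means mean inhibition over three repeats above a set limit taken from the earlier primary screen, cut at about 37% in these data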;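 further: inhibitors block probe binding so polarization drops and inhibition rises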
BSA TAMRA ctr = BSA probe counter-screen for TCR-CD3 inhibitors; TAMRA-labeled BSA probe fluorescence counterscreen; inhibition, % at 9.4 µM; shares compounds with TCR CD3 inh; AID 652035; 10% of 1,200 active; in the data active means inhibition above about 23%
TCR-CD3 conf = confirmation of human TCR-CD3 interaction inhibitors. shares compounds with TCR CD3 inh. TAMRA-labeled TCR probe fluorescence binding assay. inhibition, % at 9.4 µM. 48% of 1,200 active
rCAG binder conf = r(CAG) RNA repeat binding, confirmation; 70% of 4,300 active; inhibition, % at 3 µM; shares compounds with rCAG binder; AID 652065; TO-PRO-1 dye displacement fluorescence;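 active means inhibition above a per-plate cutoff, the mean inhibition of sample wells plus 3 SD, cut at about 35% in these data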;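 further: loss of TO-PRO-1 fluorescence as compound displaces dye from 1x1 AA loop RNA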
dCAG dye counter = counter-screen for rCAG RNA binders: DNA CAG dye complex inhibitors. shares compounds with rCAG binder. d(CAG) DNA oligo TO-PRO-1 dye displacement, fluorescence. inhibition, % at 3 µM. 94% of 4,300 active;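 active means inhibition above its plate's cutoff, the mean test-well inhibition plus 3 SD, cut at about 4.8% in these data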;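 further: hits displace the dye from DNA and so lower well fluorescence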
DNA CAG DR = DNA CAG dye complex inhibition, dose response counter-screen; shares compounds with rCAG binder; DNA CAG/GTC duplex TO-PRO-1 dye displacement fluorescence; IC50, µM; 20% of 250 active; AID 686960; in the data active means IC50 below about 10 µM
ABHD4 confirm = ABHD4 (mouse) inhibition, FP confirmation. shares compounds with mABHD4 FP. purified mABHD4, FP-Rh probe fluorescence polarization. inhibition, % at 8.92 µM. 55% of 1,800 active. AID 720658;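 active means mean inhibition across replicates above the hit cutoff set in the primary screen, cut at about 30% in these data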
SIAE inh conf = confirmation of human SIAE inhibitors; shares compounds with SIAE primary; inhibition, % at 9.66 µM; AID 1117263; SIAE FP-Rh activity-based probe, fluorescence polarization; 13% of 2,300 active;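 active means mean inhibition of the replicates above the hit cutoff set in the primary screen, cut at about 17% in these data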;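 further: inhibitors lower polarization as more probe stays unbound to SIAE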
Of the large screens only hits and unclear results are named; the others gave an inactive call (follow-up assays come after a bar, where shown). Hits are enriched below; roughly 2.5% of the tested compounds scored in any of these assays. Unless noted, no stated cut-off is given here; in the data, active means inhibition above about 19%; inactive means the rest.

Cc1cc(C)c(S(=O)(=O)NCc2ccc3c(c2)cc(C)n3C)c(C)c1	HTRA1 inhibitor 60, mABHD4 FP 55, SIAE primary 39, TCR CD3 inh 71 | HTRA1 conf inactive | BSA TAMRA ctr 30 | TCR-CD3 conf 26 | ABHD4 confirm inactive | SIAE inh conf inactive
Oc1ccc(Cl)cc1CNc1cccc2cccnc12	HTRA1 inhibitor 49, mABHD4 FP 36, SIAE primary 20 | HTRA1 conf inactive | ABHD4 confirm inactive | SIAE inh conf inactive
COc1ccc2[nH]c3c(c2c1)CCNC3c1ccc([N+](=O)[O-])o1 (stereo unspecified)	HTRA1 inhibitor 43, SIAE primary 21 | HTRA1 conf 47 | SIAE inh conf 22
CC(=O)NC(c1ccc(C(C)C)cc1)c1ccc2cccnc2c1O (stereo unspecified)	HTRA1 inhibitor 66, SIAE primary 23 | HTRA1 conf 75 | SIAE inh conf 29
COC(=O)/C(=C/Nc1ccc(O)cc1)[N+](=O)[O-]	HTRA1 inhibitor 45, mABHD4 FP 94, SIAE primary 25, TCR CD3 inh 99 | HTRA1 conf inactive | BSA TAMRA ctr inactive | TCR-CD3 conf inactive | ABHD4 confirm inactive | SIAE inh conf inactive
O=S(=O)(Nc1ccc(S(=O)(=O)N2CCCCCC2)cc1)c1cccs1	none
O=C(CCl)N1c2ccccc2Oc2ccc3ccccc3c21	HTRA1 inhibitor 80, mABHD4 FP 62, SIAE primary 22, TCR CD3 inh 22 | HTRA1 conf inactive | ABHD4 confirm inactive | SIAE inh conf inactive
NNC(=O)c1oc2nc(-c3cccs3)cc(-c3ccco3)c2c1N	HTRA1 inhibitor 57, SIAE primary 55 | HTRA1 conf 48 | SIAE inh conf 75
COC(=O)C1=C(C)N(Cc2cccc(C(F)(F)F)c2)C(=NCc2ccc(C(F)(F)F)cc2)NC1c1ccc(C(F)(F)F)cc1 (stereo unspecified)	none (no result: HTRA1 inhibitor)
Oc1ccc(/C=N/Nc2ccnc3cc(Cl)ccc23)c(O)c1O	HTRA1 inhibitor 66, mABHD4 FP 38, SIAE primary 41, TCR CD3 inh 20, rCAG binder 38 | HTRA1 conf 65 | BSA TAMRA ctr inactive | TCR-CD3 conf 22 | rCAG binder conf 59 | dCAG dye counter 28 | DNA CAG DR inactive | ABHD4 confirm 56 | SIAE inh conf 33
COc1ccc(O)c(/C=N/NC(=S)Nc2cccc(S(=O)(=O)N(C)C)c2)c1	HTRA1 inhibitor 38, SIAE primary 33 | HTRA1 conf inactive | SIAE inh conf inactive
CC(=O)Nc1ccc(S(=O)(=O)NCc2ccc3[nH]c(C)cc3c2)cc1	none
O=C1NN(c2ccccc2)C(=O)/C1=C/c1ccc(Sc2ccc(Cl)cc2)o1	none
CC(C)NC(=O)Nc1ccc2c(c1)C(=O)N([C@H](C)CO)C[C@H](C)[C@@H](CN(C)S(=O)(=O)c1ccccc1)O2	none
Nc1nc(-c2ccccc2)c(N=Nc2ccccc2Cl)s1	HTRA1 inhibitor 73, mABHD4 FP 46 | HTRA1 conf 115 | ABHD4 confirm 76
COc1cccc(/C=N/NC(=O)c2ccc3nc[nH]c3c2)c1O	none
Oc1ccc(N=Nc2ccccc2-c2nn[nH]n2)c(O)c1	HTRA1 inhibitor 42, mABHD4 FP 68, rCAG binder 79 | HTRA1 conf 67 | ABHD4 confirm 71
Cc1ccc(C2C3=C(CC(C)(C)CC3=O)OC3=C2C(=O)CC(C)(C)C3)cc1	none
Cc1cc(N)ccc1-n1c(C)ccc1C	HTRA1 inhibitor 102, mABHD4 FP 147, SIAE primary 54, TCR CD3 inh 152 | HTRA1 conf inactive | BSA TAMRA ctr inactive | TCR-CD3 conf inactive | SIAE inh conf inactive
O=C(COC(=O)c1c2c(nc3ccccc13)/C(=C\c1ccco1)CC2)NC1CCCC1	HTRA1 inhibitor 58, mABHD4 FP 63, SIAE primary 23, rCAG binder 60 | HTRA1 conf inactive | rCAG binder conf 59 | dCAG dye counter 33 | ABHD4 confirm 32 | SIAE inh conf inactive
COC(=O)c1ccc(NC(=S)Nc2ccc(O)cc2)cc1	none
N/C(=N\OC(=O)Cc1ccc(Cl)cc1)c1ccncc1	none
CCCCNC(=O)c1onc(CSc2ccc(F)cc2)c1C(=O)O	none
COc1ccc(Nc2ccc(C(N)=O)cc2[N+](=O)[O-])cc1	none
Cc1cc(NC(=O)CCc2c[nH]c3ccccc23)ccc1Oc1cccnc1	none (no result: HTRA1 inhibitor)
FC(F)(F)c1nnc2ccc(N3CCCCC3)nn12	none (no result: HTRA1 inhibitor)
CC1CCCCN1S(=O)(=O)c1ccc(C(=O)Nc2nnc(-c3ccncc3)o2)cc1 (stereo unspecified)	none
CC(C)Nc1ccc(Nc2ccnc3cc4ccccc4cc23)cc1	HTRA1 inhibitor 39, mABHD4 FP 31 | HTRA1 conf 46 | ABHD4 confirm 54
Cc1cc(C(=O)OCC(=O)Nc2cccc(S(=O)(=O)N(C)C)c2)c2ccccc2n1	none
CCOC(=O)c1sc(N/N=C/c2ccccc2)nc1C	none
Cc1cc2cc(CNS(=O)(=O)c3ccc4ccccc4c3)ccc2n1C	HTRA1 inhibitor 67, mABHD4 FP 51, SIAE primary 26, TCR CD3 inh 58 | HTRA1 conf inactive | BSA TAMRA ctr inactive | TCR-CD3 conf inactive | ABHD4 confirm inactive | SIAE inh conf inactive
CN(C)S(=O)(=O)c1cccc(NC(=S)N/N=C/c2ccc(O)c(O)c2O)c1	HTRA1 inhibitor 45, mABHD4 FP 32, SIAE primary 35, TCR CD3 inh 51, rCAG binder 59 | HTRA1 conf 49 | ABHD4 confirm 82 | SIAE inh conf 27
COc1cccc(N2CC(=O)N(c3cccc(OC)c3)CC2=O)c1	none

Source: PubChem BioAssay
